The entries come from a sample that favours hits as a whole.
bCat KO growth: beta-catenin-lacking colon tumor cell growth suppression | HCT116 beta-catenin knockout viability, CellTiter-Glo, 60 h; active compounds read low | viability, % at 10 µM | 1.5% of 140,000 active | AID 818;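 active = viability at or under a set limit, the compound median less 4 SD, cut at about 6% in these data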;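 note: 0% = Hyamine 1622 control at 20 µM and 100% = untreated cell control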
PTEN del growth: suppresses growth of cells with PTEN deletion; HCT116 PTEN-null viability, CellTiter-Glo, 60 h; active compounds read low; viability, % at 10 µM; 1.2% of 140,000 active; AID 827;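 active = viability at or below a set limit, 4 SD under the median of all tested compounds, cut at about 3.7% in these data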;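 note: PTEN knockout HCT116 line with beta catenin targeted HCT116 as companion control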
Lung fibro prol: blocks proliferation of human lung fibroblasts | LL 47 human lung fibroblast viability, ATP luminescence; active compounds read low | viability, % at 10 µM | 1.1% of 85,000 active | AID 719;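 active = viability at or below 50% in the single dose screen; inactive = viability above 50%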;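 note: compound exposure lasted 72 h before the ATP readout; 100% = median luminescence of untreated cell-only wells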
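Times – overnight cell rest, 72 h compound treatment at 37 °C · Test system – human lung fibroblast line LL 47, low passage · Amount – 1,150 cells in each well · Controls – cell-only wells, no compound · Doses – 0.1% DMSO in all compound wells · Measured by – CellTiter-Glo luminescence · Buffer or medium – IMEM plus 15% FBS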
HUVEC prolif 384: inhibitors of human endothelial cell proliferation; HUVEC proliferation, CellTiter-Glo luminescence, 72 h; active compounds read low; viability, % at 10 µM (by protocol); 1.1% of 86,000 active;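 active = viability at or below 30%; inactive = viability above 30%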;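 note: 100% = median luminescence of DMSO-only cell control wells on each plate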
H69AR growth 86K: blocks growth of human H69AR lung tumor cells; H69AR lung tumor viability, ATP luminescence, 72 h; active compounds read low; viability, % at 10 µM; 6% of 85,000 active;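 active = viability at or below 40%; inactive = viability above 40%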;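 note: multidrug resistant small cell line overexpressing MRP-1 efflux transporter; 100% = mean luminescence of untreated control wells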
Pyk2 oligo antag: Pyk2 (human) oligomerization antagonism. 0.83% of 99,000 active. z-score (the deposit names both 25 µM and 10 µM). Q293 cells, Pyk2 FERM NanoBiT luminescence; active compounds read low. Q14289. AID 1347419;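 active = Z-score of -3 or lower, scaled per plate to the spread of control and sample wells; inactive = z-score above -3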;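 note: negative z-score means lost luminescence so less FERM oligomerization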
An asterisk follows results filed as active; . = no result shown.

SMILES | bCat KO growth | PTEN del growth | Lung fibro prol | HUVEC prolif 384 | H69AR growth 86K | Pyk2 oligo antag
Cc1cnc(C(=O)Nc2ccc(F)cc2)cn1 | 98 | 94 | 103 | 95 | 97 | 2.3
COc1cc2c(cc1NC(=O)CN1CCN(S(=O)(=O)c3ccccc3F)CC1)oc1ccccc12 | 78 | 75 | 67 | 40 | 40* | 1.2
COC(=O)c1ccc(COc2ccccc2/C=C(\C#N)C(=O)Nc2c(C)cc(C)cc2C)cc1 | 1.4* | 1.1* | . | . | . | .
CN1CCN(c2ccccc2NC(=O)c2ccc(-c3ccccc3)cc2)CC1 | 47 | 28 | 87 | 48 | 33* | -0.42
CC1CCCc2sc3nc(N4CCN(CCO)CC4)n4ncnc4c3c21 (stereo unspecified) | 92 | 92 | 93 | 94 | 15* | 0.31
Cc1ccc(C2CC(c3ccccc3)=NN2C(=O)CSc2nnc(-c3ccncc3)n2C)o1 (stereo unspecified) | 90 | 97 | . | . | . | 0.07
COc1ccc(C(=O)Nc2cccc([N+](=O)[O-])c2)cc1Br | . | . | . | . | . | 1.3
COc1nc(Cl)cn(-c2ccc(C)cc2)c1=O | 92 | 101 | . | . | . | .
CCn1c(N)c(C(=O)NC)sc1=S | 55 | 61 | 97 | 95 | 20* | -0.75
CCOC(=O)N1C=CC=C[C@@H]2[C@@H](N3C(=O)c4ccccc4C3=O)C(=O)N21 | 101 | 100 | . | . | . | .
O=C(NCc1cccnc1)c1ccc(COc2ccccc2Br)o1 | 78 | 63 | 92 | 63 | 72 | 1.4
CC(=O)Oc1ccc(N2C(=O)C3C4C=CC(CO)(O4)C3C2=O)cc1 (stereo unspecified) | 92 | 90 | 99 | 93 | 89 | 0.65
COc1ccc(Oc2nc3ccccc3n(C)c2=O)cc1 | 99 | 95 | . | . | . | 0.07
Cc1cc(/C=N/NC(=O)C(=O)NCc2ccccn2)c(C)n1-c1ccccc1 | 94 | 89 | . | . | . | .
Cn1c(=O)n(CCc2ccccc2)c(=O)c2c1nc1n2CCCN1Cc1ccccc1 | 52 | 35 | 83 | 71 | 27* | -2.4
Cc1n[nH]c(=O)nc1Nc1ccc(O)cc1 | 95 | 107 | 105 | 94 | 97 | 0.81
Cc1cc(C)cc(Cn2ncc(Cl)c(Cl)c2=O)c1 | 1.9* | 1.6* | . | . | . | .
CC(C)(C)n1nnnc1C(c1ccc(Cl)cc1)N(Cc1cccnc1)Cc1ccco1 (stereo unspecified) | 54 | 58 | 93 | 109 | 85 | -0.84
COc1cc(-c2nnc3sc(-c4cccnc4)nn23)cc(OC)c1OC | . | . | 103 | 97 | 87 | .
COCCCN(C(=S)Nc1cccc(Cl)c1)C(C)c1ccncc1 (stereo unspecified) | 83 | 96 | . | . | . | .
O=C(CC(O)(c1ccccc1)C(F)(F)C(F)F)c1cccs1 (stereo unspecified) | 97 | 89 | 93 | 89 | 99 | -1.6
CN1CCN(c2ccc([N+](=O)[O-])cc2/C=N/NC(=O)c2cccc([N+](=O)[O-])c2)CC1 | 5.3* | 4 | . | . | . | .
CN(C)CCCNC(=O)/C(=C\c1ccc(-c2ccc(Br)cc2)o1)NC(=O)c1ccccc1 | 1.8* | 1.8* | . | . | . | .
C=C(C)COc1ccc(-c2n[nH]c(C)c2-c2ccc(OC)cc2)c(O)c1 | 1.3* | 1.4* | 33* | 11* | 14* | -2.4
COC(=O)N1[C@H](C)C=C[C@]1(Cc1ccccc1)C(=O)O | 103 | 90 | . | . | . | .
SMILES | bCat KO growth | PTEN del growth | Lung fibro prol | HUVEC prolif 384 | H69AR growth 86K | Pyk2 oligo antag
CC(C)N=C(NS(=O)(=O)c1ccccc1)C(Cl)(Cl)Cl | 3.5* | 2.0* | . | . | . | .
CCCCNc1ccc2nsnc2c1[N+](=O)[O-] | 93 | 101 | . | . | . | 0.31
Cc1cccc2cc(C#N)c(SCC(=O)N3CC(=O)Nc4ccccc43)nc12 | 17 | 16 | . | . | . | -3.1*
C/C(CC1CC2=C(CC1(C)C)C(C)(C)CCC2)=N\NC(N)=S (stereo unspecified) | 9 | 28 | 95 | 36 | 23* | -0.21
CCCCNC(=O)c1ccc2c(c1)ncn2C1CCCCC1 | 114 | 109 | . | . | . | 0.4
O=C(Nc1ccc(Oc2cccnc2)cc1)c1ccccc1F | 89 | 93 | . | . | . | 0.39
Cc1ccc(-c2cc(-c3ccc4c(c3)OCO4)c(C#N)c(N)n2)o1 | 49 | 56 | 85 | 71 | 19* | -0.98
O=C(N/N=C/C(Br)=C\c1ccccc1)c1n[nH]c2c1CCC2 | 3.9* | 2.2* | 51 | 22* | 5.3* | -1.4
C/C(Cl)=C/Cn1c(N2CCCC2)nc2c1c(=O)n(C)c(=O)n2C | 86 | 91 | 86 | 92 | 33* | -0.09
Cc1cc(NC(=O)c2cnn3c(C(F)F)cc(-c4ccccc4)nc23)no1 | 95 | 83 | 90 | 76 | 25* | -2
NC(=O)[C@@H]1CCNc2c(I)cc([N+](=O)[O-])cc2C(=O)N[C@@H](CCC(=O)O)C(=O)N[C@@H](CO)C(=O)N1 | 102 | 93 | . | . | . | .
O=C(Nc1ccc2nn(-c3ccccc3)nc2c1)c1ccc2c(c1)OCCO2 | 55 | 53 | . | 49 | 58 | -2
CCOc1cc(/C=N/NC(N)=O)cc(Br)c1OCC(=O)Nc1ccccc1C | 78 | 79 | . | . | . | -2.6
CCOc1ccccc1-c1nc(-c2cc3ccc(C)cc3[nH]c2=O)no1 | 87 | 76 | 100 | 89 | 40* | -3
CC(=O)c1ccc(S(=O)(=O)N(Cc2cc3cc4c(cc3[nH]c2=O)OCCO4)CC2CCCO2)cc1 (stereo unspecified) | 108 | 98 | 95 | 94 | 75 | 0.12
Cc1cccc(NC(=O)CSc2nc3[nH]ncc3c(=O)n2-c2ccccc2)c1 | 86 | 80 | . | . | . | .
COC(=O)C1=C(C)N=c2s/c(=C3\C(=O)Nc4ccccc43)c(=O)n2C1c1ccccc1 (stereo unspecified) | 98 | 94 | 82 | 3.3* | 0.9* | .
CCCCn1c(=O)[nH]c(=O)c2c1nc(-c1ccc(-c3ccccc3Br)o1)n2CCOC | 34 | 41 | 39* | 44 | 47 | -0.39
Clc1cccc(-c2nnc3sc(-c4ccc5c(c4)OCO5)nn23)c1 | . | . | 100 | 106 | . | .
CCOc1ccccc1Nc1nc(-c2sc(NC(=O)c3cccc(Cl)c3)nc2C)cs1 | 5.1* | 6 | . | . | . | .
CCOc1ccc2[nH]c(=O)c(CN(Cc3ccco3)Cc3nnnn3Cc3ccccc3)cc2c1 | 72 | 62 | 99 | 86 | 38* | 1.5

Screening data: PubChem, several laboratories
